In general, IC50 refers to the concentration that gives 50% inhibition. The low end stands for greater potency in that assay, the high end for weaker potency in that assay. One may read the GI50 as the concentration giving 50% growth inhibition. Read a low GI50 as more potent growth inhibition.

SMILES strings stand for the structures. Where only a bound is given, the exact number is not on record here.

Sequence of Serine/threonine-protein kinase B-raf (P15056 2-766 V600E limits assumed): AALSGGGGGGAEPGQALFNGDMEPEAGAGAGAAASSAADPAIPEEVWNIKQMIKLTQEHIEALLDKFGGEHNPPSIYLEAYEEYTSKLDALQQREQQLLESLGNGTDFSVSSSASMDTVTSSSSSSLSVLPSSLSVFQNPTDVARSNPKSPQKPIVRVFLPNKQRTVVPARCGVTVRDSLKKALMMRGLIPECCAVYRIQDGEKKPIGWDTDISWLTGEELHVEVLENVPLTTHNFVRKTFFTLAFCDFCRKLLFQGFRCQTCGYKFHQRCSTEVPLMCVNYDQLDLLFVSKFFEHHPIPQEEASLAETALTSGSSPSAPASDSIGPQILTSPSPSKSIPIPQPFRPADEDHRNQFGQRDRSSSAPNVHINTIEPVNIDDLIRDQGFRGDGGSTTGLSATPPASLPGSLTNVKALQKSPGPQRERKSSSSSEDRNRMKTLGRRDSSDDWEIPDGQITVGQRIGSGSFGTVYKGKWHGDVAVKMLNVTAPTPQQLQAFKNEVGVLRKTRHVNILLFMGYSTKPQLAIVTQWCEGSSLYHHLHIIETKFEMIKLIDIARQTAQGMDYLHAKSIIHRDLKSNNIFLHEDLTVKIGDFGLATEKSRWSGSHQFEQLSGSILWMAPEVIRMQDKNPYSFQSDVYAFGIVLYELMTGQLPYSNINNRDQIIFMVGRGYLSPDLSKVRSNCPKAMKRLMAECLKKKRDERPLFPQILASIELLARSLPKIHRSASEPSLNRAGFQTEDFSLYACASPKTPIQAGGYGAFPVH

Test system in the first assay: not listed separately
Description: Inhibition of mouse full length GST-tagged B-Raf V600E mutant-mediated human MEK1 phosphorylation after 1 hr preincubation.
Conditions: not given
Take `Cc1ccc(N(Cc2cc(Cl)cc(Cl)c2O)CN(N=O)c2ccccc2)cc1`: the IC50 was determined as 8.61 µM.

For the compound `Cc1ccc(N2C(=O)c3ccccc3SC2c2cc(Br)ccc2O)cc1` (centres undefined), the IC50 was greater than 25 µM.

As for `O=C1c2ccccc2SC(c2cc(Br)ccc2O)N1c1ccc(C(F)(F)F)cc1` (centres undefined), the IC50 was greater than 25 µM.

For the compound `O=c1cc(-c2ccc3c(c2)OCCO3)oc2cc(CCCN3CCCC3)cc(O)c12`, 10.6 µM corresponded to half-maximal inhibition (IC50).

For the compound `CNC(=O)c1cc(Oc2ccc(NC(=O)Nc3ccc(Cl)c(C(F)(F)F)c3)cc2)ccn1` [SORAFENIB], 0.06 µM corresponded to half-maximal inhibition (IC50).

Test system in the next assay: not listed separately
Put plainly: Growth inhibition of human WM266.4 cells expressing B-Raf V600E mutant after 24 hrs by MTT assay. Format: functional. The settings on record: WM 266-4, 24 h. The method, boiled down: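 MTT growth assay. Cells were plated, then returned to the incubator for 24 h to reattach before treatment. Compounds were made up at 20 mM in DMSO (stock), diluted in culture medium to […], and tested over 10 threefold serial dilutions. GI50 was reported from three separate experiments, or from two for some entries.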
In general terms: Tetrazolium assays rely on reduction of a dye to a coloured formazan, in cell work by metabolically active cells.
In the case of `CNC(=O)c1cc(Oc2ccc(NC(=O)Nc3ccc(Cl)c(C(F)(F)F)c3)cc2)ccn1` [SORAFENIB], the GI50 is 8.3 µM.

A further assay concerns the target Serine/threonine-protein kinase B-raf (Homo sapiens, UniProt P15056, V600E). Put plainly: Inhibition of B-Raf V600E mutant-mediated ERK phosphorylation in human WM266.4 cells by ELISA. Format: cell-based.
Conditions: not given
The essentials:
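Phospho-ERK1/2 levels in WM266.4 melanoma cells were measured with an ELISA kit, run as the manufacturer instructs.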
`O=C(/C(=C\c1ccc([N+](=O)[O-])cc1)S(=O)(=O)Cc1ccccc1)c1ccccc1` had an IC50 of 1.37 µM.

Compound `O=C(/C(=C\c1ccc([N+](=O)[O-])cc1)S(=O)(=O)Cc1ccccc1)c1ccc(Cl)cc1` displayed an IC50 of 1.23 µM.

`O=C(/C(=C\c1ccc(F)cc1)S(=O)(=O)Cc1ccccc1)c1ccc(Cl)cc1` returned an IC50 of 1.78 µM.

Values taken from ChEMBL document CHEMBL1949577, “Design, synthesis and biological evaluation of novel (E)-α-benzylsulfonyl chalcone derivatives as potential BRAF inhibitors” (Eur J Med Chem, 2012).
